Laboratory results reported in ChEMBL document CHEMBL1255223, “Structure-activity relationship study of first selective inhibitor of excitatory amino acid transporter subtype 1: 2-Amino-4-(4-methoxyphenyl)-7-(naphthalen-1-yl)-5-oxo-5,6,7,8-tetrahydro-4H-chromene-3-carbonitrile (UCPH-101)” (J Med Chem, 2010).
The source made the active and inactive calls. The calls are words filed in the database; no cut-off is given here.

Experiments:
[1] = target: T1, Excitatory amino acid transporter 3 (Homo sapiens) (UniProt P43005); assay: Inhibition of human EAAT3 expressed in HEK293 cells at 300 uM by [3H]D-Asp uptake assay; type: cell-based
T1 sequence (whole entry): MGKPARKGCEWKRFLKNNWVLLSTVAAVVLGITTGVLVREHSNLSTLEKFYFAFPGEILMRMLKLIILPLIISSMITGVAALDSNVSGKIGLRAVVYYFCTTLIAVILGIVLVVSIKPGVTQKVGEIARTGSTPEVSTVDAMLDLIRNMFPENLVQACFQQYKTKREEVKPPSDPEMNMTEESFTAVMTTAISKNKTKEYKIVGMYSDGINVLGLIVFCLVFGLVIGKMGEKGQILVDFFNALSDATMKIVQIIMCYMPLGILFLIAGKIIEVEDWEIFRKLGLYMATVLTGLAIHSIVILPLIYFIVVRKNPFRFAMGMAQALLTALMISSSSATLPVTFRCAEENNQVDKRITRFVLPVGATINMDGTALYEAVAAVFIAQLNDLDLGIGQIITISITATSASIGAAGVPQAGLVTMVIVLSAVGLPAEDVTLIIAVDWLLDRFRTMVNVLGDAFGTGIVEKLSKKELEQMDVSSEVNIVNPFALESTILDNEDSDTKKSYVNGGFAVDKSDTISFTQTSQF
Summary of the method: (§1)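 [3H]-D-Asp uptake was measured in HEK293 cell lines expressing EAAT2 or EAAT3. Each analogue was tested at the highest concentration possible for it (75, 100, 300 or 1000 μM) to assess inhibitory activity.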

[2] = target: Excitatory amino acid transporter 1 (Homo sapiens, UniProt P43003); assay: Inhibition of human EAAT1 expressed in HEK293 cells by [3H]D-Asp uptake assay; type: cell-based; conditions: for pIC50: hek293
Sequence of Excitatory amino acid transporter 1 (P43003 whole entry): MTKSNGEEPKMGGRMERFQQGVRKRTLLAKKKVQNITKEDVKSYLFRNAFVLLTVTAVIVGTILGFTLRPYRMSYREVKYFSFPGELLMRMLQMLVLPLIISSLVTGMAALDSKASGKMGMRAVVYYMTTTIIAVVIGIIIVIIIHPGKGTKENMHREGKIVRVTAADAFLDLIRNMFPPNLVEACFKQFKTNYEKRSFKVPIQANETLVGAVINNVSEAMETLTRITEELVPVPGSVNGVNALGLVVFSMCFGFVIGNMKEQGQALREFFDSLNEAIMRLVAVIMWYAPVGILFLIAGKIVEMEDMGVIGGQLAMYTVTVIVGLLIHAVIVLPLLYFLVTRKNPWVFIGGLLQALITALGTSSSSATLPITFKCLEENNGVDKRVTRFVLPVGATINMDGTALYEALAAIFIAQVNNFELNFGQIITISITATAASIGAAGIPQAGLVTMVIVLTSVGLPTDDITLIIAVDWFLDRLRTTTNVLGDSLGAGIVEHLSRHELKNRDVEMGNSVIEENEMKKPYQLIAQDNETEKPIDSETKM

[3] = target: Excitatory amino acid transporter 2 (Homo sapiens) (UniProt P43004); assay: Inhibition of human EAAT2 expressed in HEK293 cells at 300 uM by [3H]D-Asp uptake assay; type: cell-based; summary of the method: as §1
Sequence of Excitatory amino acid transporter 2 (Homo sapiens) (P43004 whole entry): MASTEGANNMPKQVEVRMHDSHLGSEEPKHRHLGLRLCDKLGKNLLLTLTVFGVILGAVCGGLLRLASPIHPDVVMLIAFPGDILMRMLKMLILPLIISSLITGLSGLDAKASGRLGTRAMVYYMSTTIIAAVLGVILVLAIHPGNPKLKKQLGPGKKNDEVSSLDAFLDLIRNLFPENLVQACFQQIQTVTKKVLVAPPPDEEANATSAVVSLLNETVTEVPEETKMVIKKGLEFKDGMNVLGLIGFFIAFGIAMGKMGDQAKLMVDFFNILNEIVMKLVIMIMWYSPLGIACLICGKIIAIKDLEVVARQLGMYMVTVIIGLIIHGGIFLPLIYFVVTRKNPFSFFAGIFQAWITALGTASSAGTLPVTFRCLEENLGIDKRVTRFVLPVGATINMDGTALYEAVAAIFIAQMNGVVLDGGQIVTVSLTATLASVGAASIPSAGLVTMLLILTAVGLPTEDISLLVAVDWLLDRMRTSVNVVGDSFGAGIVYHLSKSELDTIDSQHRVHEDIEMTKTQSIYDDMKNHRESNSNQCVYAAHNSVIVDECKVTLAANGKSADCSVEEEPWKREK

Brain = assay: Drug level in Sprague-Dawley rat brain at 10 mg/kg; type: ADME, organism-based; parameters: dose 10 mg/kg; conditions: in vivo
Summary of the method: (§2)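 Male Sprague-Dawley rats (225 g at arrival) received an oral dose of 10 mg/kg, formulated in 100% PEG400 (5 mL/kg). Three groups (n = 3/group) were sampled at 0.5, 1 and 2 h for cardiac EDTA plasma (under isoflurane) and whole brain homogenized in 70% acetonitrile. UPLC-MS/MS quantitation used an internal standard, with a brain limit of quantification of 10 ng/g.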

[4] = Terminal half life in Sprague-Dawley rat at 10 mg/kg; type: ADME, organism-based; parameters: dose 10 mg/kg; conditions: in vivo, read-out: beta t1/2; summary of the method: as §2
[5] = target: T1, Excitatory amino acid transporter 3 (Homo sapiens); assay: Inhibition of human EAAT3 expressed in HEK293 cells at 100 uM by [3H]D-Asp uptake assay; type: cell-based; summary of the method: as §1
[6] = target: Excitatory amino acid transporter 2 (Homo sapiens) (UniProt P43004); assay: Inhibition of human EAAT2 expressed in HEK293 cells at 100 uM by [3H]D-Asp uptake assay; type: cell-based; summary of the method: as §1
[7] = target: Excitatory amino acid transporter 2 (Homo sapiens) (UniProt P43004); assay: Inhibition of human EAAT2 expressed in HEK293 cells at 1000 uM by [3H]D-Asp uptake assay; type: cell-based; summary of the method: as §1
[8] = target: T1, Excitatory amino acid transporter 3 (Homo sapiens); assay: Inhibition of human EAAT3 expressed in HEK293 cells at 1000 uM by [3H]D-Asp uptake assay; type: cell-based; summary of the method: as §1
[9] = target: Excitatory amino acid transporter 2 (Homo sapiens) (UniProt P43004); assay: Inhibition of human EAAT2 expressed in HEK293 cells at 75 uM by [3H]D-Asp uptake assay; type: cell-based; summary of the method: as §1
[10] = target: T1, Excitatory amino acid transporter 3 (Homo sapiens); assay: Inhibition of human EAAT3 expressed in HEK293 cells at 75 uM by [3H]D-Asp uptake assay; type: cell-based; summary of the method: as §1

SMILES	inhibition [1]	IC50 ([2]; read-out: IC50) [µM]	IC50 ([2]; read-out: pIC50 (converted)) [µM]	inhibition [3]	inhibition [5]	inhibition [6]	further results
N#CC1=C(N)OC2=C(C(=O)N[C@H](c3ccccc3)C2)[C@@H]1c1ccccc1 (relative stereo)	inactive	> 300	> 316	inactive			
COc1ccc(C2C(C#N)=C(N)OC3=C2C(=O)CC(c2cccc4ccccc24)C3)cc1 (stereo unspecified)	inactive			inactive			Drug uptake (Brain): < 10 ng/g; half-life [4]: 30 min
CC1C(C#N)=C(N)OC2=C1C(=O)CC(c1cccc3ccccc13)C2 (stereo unspecified)		0.43	0.339		inactive	inactive	
N#CC1=C(N)OC2=C(C(=O)CCC2)C1c1ccccc1F (stereo unspecified)	inactive		> 316	inactive			
NC(=O)C1=C(N)OC2=C(C(=O)CC(c3ccccc3)C2)C1c1ccccc1 (stereo unspecified)		> 100			inactive	inactive	pIC50 [2]: < 4
NC1=CC(c2ccccc2)C2=C(CC(c3ccccc3)CC2=O)O1 (stereo unspecified)		> 100			inactive	inactive	pIC50 [2]: < 4
COc1ccc(C2C(C#N)=C(N)OC3=C2C(=O)CC(Cc2ccccc2)C3)cc1 (stereo unspecified)		5.1	4.79		inactive	inactive	
N#CC1=C(N)OC2=C(C(=O)O[C@@H](c3ccccc3)C2)[C@@H]1c1ccccc1 (relative stereo)	inactive	> 300	> 316	inactive			
CCO/C=N/C1=C(C#N)C(c2ccccc2)C2=C(CC(c3ccccc3)CC2=O)O1 (stereo unspecified)		> 1000					pIC50 [2]: < 3; inhibition [7]: inactive; inhibition [8]: inactive
N#CC1=C(N)OC2=C(C(=O)CC(c3ccccc3)C2)C1c1ccccc1F (stereo unspecified)					inactive	inactive	
CC1CC(=O)C2=C(C1)OC(N)=C(C#N)C2c1ccc2c(c1)OCO2 (stereo unspecified)	inactive		> 316	inactive			
N#CC1=C(N)OC2=C(C(=O)N[C@@H](c3ccccc3)C2)[C@@H]1c1ccccc1 (relative stereo)	inactive	> 300	> 316	inactive			
CC1C(C#N)=C(N)OC2=C1C(=O)CC(c1ccccc1)C2 (stereo unspecified)	inactive			inactive			
CC(=O)NC1=C(C#N)C(c2ccccc2)C2=C(CC(c3ccccc3)CC2=O)O1 (stereo unspecified)		> 100			inactive	inactive	pIC50 [2]: < 4
N#CC1=C(N)OC2=C(C(=O)O[C@H](c3ccccc3)C2)[C@@H]1c1ccccc1 (relative stereo)	inactive	> 300	> 316	inactive			
N#CC1=C(N)OC2=C(C(=O)CC(c3ccccc3)C2)C1c1ccccc1 (stereo unspecified)		3.8	6.31				inhibition [7]: inactive; inhibition [8]: inactive
COc1ccc(C2C(C#N)=C(N)OC3=C2C(=O)CC(c2ccc4ccccc4c2)C3)cc1 (stereo unspecified)	inactive	3.2		inactive			
COC(=O)C1=C(N)OC2=C(C(=O)CC(c3ccccc3)C2)C1c1ccccc1 (stereo unspecified)	inactive	> 300	> 316	inactive			
N#CC1=C(N)OC2=C(C1)C(=O)CC(c1ccccc1)C2 (stereo unspecified)	inactive		> 316	inactive			
CC(C)(C)OC(=O)C1=C(N)OC2=C(C(=O)CC(c3ccccc3)C2)C1c1ccccc1 (stereo unspecified)		> 75	> 158				inhibition [9]: inactive; inhibition [10]: inactive
N#CC1=COC2=C(C(=O)CC(c3ccccc3)C2)C1c1ccccc1 (stereo unspecified)		> 100			inactive	inactive	pIC50 [2]: < 4
